Assay results taken from ChEMBL document CHEMBL4229560, “Increasing C-Terminal Hydrophobicity Improves the Cell Permeability and Antiproliferative Activity of PACE4 Inhibitors against Prostate Cancer Cell Lines” (J Med Chem, 2018).
Where a SMILES comes first, the peptide text is derived from it. [ ]: non-standard residue; d: D form. The star is where a group is joined. Phe(4-guanidino) = N=C(N)Nc1ccc(C[C@H](N)C(=O)O)cc1; Phe(4-NH2) = Nc1ccc(C[C@H](N)C(=O)O)cc1; Tryptamide = c1ccc2c(CCN*)c[nH]c2c1; βAla = NCCC(=O)O

Experiments:
Homo sapiens = species on record: Homo sapiens; assay: Selectivity ratio of Ki for recombinant human furin to Ki for recombinant human PACE4
Procedure, shortened: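 Ki values came from human recombinant enzymes expressed in S2 insect cells. Furin was assayed in 100 mM HEPES pH 7.5, 1 mM CaCl2, 1 mM β-mercaptoethanol and 1.8 g/L BSA. PACE4 was assayed in 20 mM Bis-Tris pH 6.5, 1 mM CaCl2 and 1.8 g/L BSA. Substrate was pERTKR-AMC at 100 µM, with inhibitor at 0–10 µM. Fluorescence (ex 370/em 460 nm) was read for 1 h, and Ki derived by Cheng-Prusoff.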

Furin = Furin (Homo sapiens, UniProt P09958); assay: Inhibition of recombinant human furin expressed in S2 insect cells using pyroGlu-Arg-Thr-Lys-Arg-AMC peptide as substrate after 1 hr by spectrofluorometry
Procedure, shortened: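 Furin was human recombinant from S2 insect cells, purified. Buffer 100 mM HEPES pH 7.5, 1 mM CaCl2, 1 mM β-mercaptoethanol, 1.8 g/L BSA. Substrate 100 µM per well, inhibitors 0–10 µM, 2 units enzyme. Real-time fluorescence (ex 370/em 460 nm) over 1 h. Ki by Cheng–Prusoff; duplicate or triplicate.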

[1] = target: T1, Proprotein convertase subtilisin/kexin type 6 (Homo sapiens, UniProt P29122); assay: Inhibition of recombinant human PACE4 expressed in S2 insect cells using pyroGlu-Arg-Thr-Lys-Arg-AMC peptide as substrate after 1 hr by spectrofluorometry
T1 sequence (P29122 whole entry): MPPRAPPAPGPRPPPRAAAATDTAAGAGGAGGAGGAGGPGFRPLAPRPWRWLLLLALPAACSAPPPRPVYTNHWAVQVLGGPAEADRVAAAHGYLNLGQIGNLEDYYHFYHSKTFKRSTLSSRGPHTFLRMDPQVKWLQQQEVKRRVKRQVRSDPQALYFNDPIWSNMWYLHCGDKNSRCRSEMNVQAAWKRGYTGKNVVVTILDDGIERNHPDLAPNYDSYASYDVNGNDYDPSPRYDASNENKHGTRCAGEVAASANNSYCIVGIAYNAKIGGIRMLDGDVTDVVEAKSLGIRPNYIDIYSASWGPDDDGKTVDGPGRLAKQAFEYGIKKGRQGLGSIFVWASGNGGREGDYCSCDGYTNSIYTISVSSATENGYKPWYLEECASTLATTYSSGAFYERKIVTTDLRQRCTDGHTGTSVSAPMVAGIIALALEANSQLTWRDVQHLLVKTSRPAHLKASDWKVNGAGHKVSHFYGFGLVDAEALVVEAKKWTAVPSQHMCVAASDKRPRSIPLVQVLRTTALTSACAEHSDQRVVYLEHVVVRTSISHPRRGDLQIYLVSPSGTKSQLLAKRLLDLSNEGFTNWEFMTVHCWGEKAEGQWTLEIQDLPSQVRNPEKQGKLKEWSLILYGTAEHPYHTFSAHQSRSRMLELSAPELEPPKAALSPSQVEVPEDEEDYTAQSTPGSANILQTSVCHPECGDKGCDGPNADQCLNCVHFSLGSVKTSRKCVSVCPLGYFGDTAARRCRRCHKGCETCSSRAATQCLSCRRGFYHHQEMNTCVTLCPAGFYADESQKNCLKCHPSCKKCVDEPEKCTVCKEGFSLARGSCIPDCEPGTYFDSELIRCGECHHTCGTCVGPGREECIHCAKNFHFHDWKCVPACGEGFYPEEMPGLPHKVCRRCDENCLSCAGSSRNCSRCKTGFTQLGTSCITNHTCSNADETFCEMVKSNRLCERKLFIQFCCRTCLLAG
Procedure, shortened: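 Human recombinant PACE4 made in S2 insect cells and purified. Assay buffer 20 mM Bis-Tris pH 6.5, 1 mM CaCl2, 1.8 g/L BSA. Substrate 100 µM per well, inhibitors 0–10 µM, 2 units enzyme. Fluorescence (ex 370/em 460 nm) followed in real time for 1 h. Ki from IC50 by Cheng–Prusoff; duplicate or triplicate.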

DU-145 [2] = assay: Antiproliferative activity against human DU145 cells after 72 hrs by MTT assay; assay type: functional, cell-based; conditions: DU-145, 72 h
Procedure, shortened: (§1)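 MTT assay run 72 h. Seeding was ~1500 cells/well for DU145 and ~2500 cells/well for LNCaP, in RPMI 1640 with 5% FBS (DU145) or 10% FBS (LNCaP). Medium was changed after 24 h, then inhibitor added at 1–300 µM or 1–150 µM. MTT was added at 1 g/L final for 4 h and formazan dissolved in 2-propanol/HCl. Readings were relative to vehicle (water, 0.1% DMSO). IC50 was from at least two independent experiments.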

DU-145 [3] = assay: Antiproliferative activity against human DU145 cells up to 300 uM after 72 hrs by MTT assay relative to control; assay type: functional; procedure, shortened: as §1
[4] = Drug uptake in human DU145 cells at 1 uM after 1 hr using FITC labelled compound by flow cytometric analysis relative to FITC-[betaAla]-LLLLRVKR-NH2 peptide; assay type: ADME, cell-based; conditions: du-145, 1 h
Procedure, shortened: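 DU145 cells were plated at 200000 per dish and grown 48 h at 37 °C. They were exposed to 1 µM N-terminally FITC-labelled peptide for 1 h at 37 °C, then trypsinized, washed and resuspended in PBS. PI at 10 µg/mL was added to gate out dead cells. Parallel tubes were quenched with 0.04% trypan blue to remove membrane-bound signal. Flow cytometry counted at least 10000 events.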

LNCaP [5] = assay: Antiproliferative activity against human LNCAP cells after 72 hrs by MTT assay; assay type: functional, cell-based; procedure, shortened: as §1
DU-145 [6] = assay: Cytotoxicity against human DU145 cells assessed as effect on live cells up to 100 uM after 1.5 hrs by propidium iodide-staining based FACS analysis; assay type: cell-based; conditions: du-145, 1.5 h
Procedure, shortened: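 DU145 cells (200 000 per well) exposed to peptides in serum-free medium for 1.5 h at 1, 10, 50 and 100 µM, or 1, 10, 15, 20, 30, 50, 100 µM for the dose-response set. Cells trypsinized, washed, resuspended in PBS, PI added (final 10 µg/mL), fluorescence read by flow cytometry; IC50(PI) from the dose-response curve; at least two independent experiments.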

LNCaP [7] = assay: Antiproliferative activity against human LNCAP cells up to 300 uM after 72 hrs by MTT assay relative to control; assay type: functional; procedure, shortened: as §1

Sequence of Furin (P09958 whole entry): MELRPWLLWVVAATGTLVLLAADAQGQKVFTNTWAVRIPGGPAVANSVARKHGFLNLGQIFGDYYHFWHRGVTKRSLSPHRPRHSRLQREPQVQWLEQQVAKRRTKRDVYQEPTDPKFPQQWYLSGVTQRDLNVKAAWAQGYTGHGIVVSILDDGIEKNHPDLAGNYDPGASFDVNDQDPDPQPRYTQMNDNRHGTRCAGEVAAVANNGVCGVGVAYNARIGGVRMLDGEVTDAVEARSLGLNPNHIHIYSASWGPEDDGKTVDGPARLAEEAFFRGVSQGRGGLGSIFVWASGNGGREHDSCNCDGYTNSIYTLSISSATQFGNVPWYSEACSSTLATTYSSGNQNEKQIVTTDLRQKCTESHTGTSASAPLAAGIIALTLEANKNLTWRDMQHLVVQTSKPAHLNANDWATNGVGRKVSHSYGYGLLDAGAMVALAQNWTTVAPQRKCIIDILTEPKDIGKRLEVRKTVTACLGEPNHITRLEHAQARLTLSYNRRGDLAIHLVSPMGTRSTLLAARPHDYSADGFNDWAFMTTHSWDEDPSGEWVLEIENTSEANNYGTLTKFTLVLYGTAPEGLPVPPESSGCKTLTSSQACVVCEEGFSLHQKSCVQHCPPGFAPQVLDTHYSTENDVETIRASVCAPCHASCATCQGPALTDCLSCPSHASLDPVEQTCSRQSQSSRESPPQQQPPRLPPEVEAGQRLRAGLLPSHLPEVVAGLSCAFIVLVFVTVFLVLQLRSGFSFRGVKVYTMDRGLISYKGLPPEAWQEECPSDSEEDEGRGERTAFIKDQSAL

## Ac-LLLLRVKRV-NH2
Homo sapiens
  Ratio Ki: 5
Furin
  Ki: 200 nM
[1]
  Ki: 38 nM
DU-145 [2]
  IC50: 170000 nM

## Ac-LLLLRVKRG-NH2
Homo sapiens
  Ratio Ki: 11
DU-145 [3]
  Activity: <50%
Furin
  Ki: 500 nM
[1]
  Ki: 44 nM

## Ac-LLLLRVKRY-NH2
Homo sapiens
  Ratio Ki: 2
Furin
  Ki: 64 nM
[1]
  Ki: 29 nM
DU-145 [2]
  IC50: 100000 nM

## Ac-LLLLRVKRT-NH2
Homo sapiens
  Ratio Ki: 5
Furin
  Ki: 100 nM
[1]
  Ki: 22 nM
DU-145 [2]
  IC50: 170000 nM

## CC(C)C[C@H](NC(=O)CCN)C(=O)N[C@@H](CC(C)C)C(=O)N[C@@H](CC(C)C)C(=O)N[C@@H](CC(C)C)C(=O)N[C@@H](CCCNC(=N)N)C(=O)N[C@H](C(=O)N[C@@H](CCCCN)C(=O)N[C@@H](CCCNC(=N)N)C(=O)N[C@@H](CCCNC(=N)N)C(N)=O)C(C)C (H-[βAla]LLLLRVKRR-NH2)
[4]
  Drug uptake: Active

## CC(=O)N[C@H](CC(C)C)C(=O)N[C@@H](CC(C)C)C(=O)N[C@@H](CC(C)C)C(=O)N[C@@H](CC(C)C)C(=O)N[C@@H](CCCNC(=N)N)C(=O)N[C@H](C(=O)N[C@@H](CCCCN)C(=O)N[C@@H](CCCNC(=N)N)C(=O)NCCc1ccc(C(=N)N)cc1)C(C)C
Homo sapiens
  Ratio Ki: 10
Furin
  Ki: 700 nM
[1]
  Ki: 68 nM
LNCaP [5]
  IC50: 67000 nM
DU-145 [2]
  IC50: 41000 nM

## CC(=O)N[C@@H](CC(C)C)C(=O)N[C@@H](CC(C)C)C(=O)N[C@@H](CC(C)C)C(=O)N[C@@H](CC(C)C)C(=O)N[C@@H](CCCNC(=N)N)C(=O)N[C@H](C(=O)N[C@@H](CCCCN)C(=O)N[C@@H](CCCNC(=N)N)C(=O)N[C@@H](Cc1ccc(N)cc1)C(N)=O)C(C)C (Ac-LLLLRVKR[Phe(4-NH2)]-NH2)
Homo sapiens
  Ratio Ki: 4
Furin
  Ki: 130 nM
[1]
  Ki: 32 nM
LNCaP [5]
  IC50: 170000 nM
DU-145 [2]
  IC50: 139000 nM

## Ac-LLLLRVKR-NH2
Homo sapiens
  Ratio Ki: 20

## Ac-LLLLRVKRH-NH2
Homo sapiens
  Ratio Ki: 4
DU-145 [3]
  Activity: <50%
Furin
  Ki: 140 nM
[1]
  Ki: 33 nM

## Ac-LLLLRVKRQ-NH2
Homo sapiens
  Ratio Ki: 5
Furin
  Ki: 190 nM
[1]
  Ki: 43 nM
DU-145 [2]
  IC50: 210000 nM

## Ac-LLLLRVKRM-NH2
Homo sapiens
  Ratio Ki: 5
Furin
  Ki: 170 nM
[1]
  Ki: 32 nM
DU-145 [2]
  IC50: 130000 nM

## CC(C)C[C@H](NC(=O)CCN)C(=O)N[C@@H](CC(C)C)C(=O)N[C@@H](CC(C)C)C(=O)N[C@@H](CC(C)C)C(=O)N[C@@H](CCCNC(=N)N)C(=O)N[C@H](C(=O)N[C@@H](CCCCN)C(=O)N[C@@H](CCCNC(=N)N)C(=O)NCCc1c[nH]c2ccccc12)C(C)C (H-[βAla]LLLLRVKR-Tryptamide)
[4]
  fold change (FC): 3.5

## Ac-LLLLRVKRN-NH2
Homo sapiens
  Ratio Ki: 5
DU-145 [3]
  Activity: <50%
Furin
  Ki: 130 nM
[1]
  Ki: 28 nM

## Ac-LLLLRVKRL-NH2
Homo sapiens
  Ratio Ki: 6
Furin
  Ki: 990 nM
[1]
  Ki: 170 nM
DU-145 [2]
  IC50: 90000 nM

## Ac-LLLLRVKRE-NH2
Homo sapiens
  Ratio Ki: 4
DU-145 [3]
  Activity: <50%
Furin
  Ki: 260 nM
[1]
  Ki: 58 nM

## Ac-LLLLRVKRK-NH2
DU-145 [6]
  Activity: Non-Toxic
Homo sapiens
  Ratio Ki: 17
Furin
  Ki: 2600 nM
[1]
  Ki: 150 nM
DU-145 [2]
  IC50: 130000 nM

## CC(C)C[C@H](NC(=O)CCN)C(=O)N[C@@H](CC(C)C)C(=O)N[C@@H](CC(C)C)C(=O)N[C@@H](CC(C)C)C(=O)N[C@@H](CCCNC(=N)N)C(=O)N[C@H](C(=O)N[C@@H](CCCCN)C(=O)N[C@@H](CCCNC(=N)N)C(=O)N[C@@H](CCCCN)C(N)=O)C(C)C (H-[βAla]LLLLRVKRK-NH2)
[4]
  Drug uptake: Active

## Ac-LLLLRVKRD-NH2
Homo sapiens
  Ratio Ki: 2
Furin
  Ki: 74 nM
[1]
  Ki: 30 nM
DU-145 [2]
  IC50: 230000 nM

## Ac-LLLLRVKRP-NH2
Homo sapiens
  Ratio Ki: 4
Furin
  Ki: 990 nM
[1]
  Ki: 250 nM
DU-145 [2]
  IC50: 210000 nM

## CC(=O)N[C@@H](CC(C)C)C(=O)N[C@@H](CC(C)C)C(=O)N[C@@H](CC(C)C)C(=O)N[C@@H](CC(C)C)C(=O)N[C@@H](CCCNC(=N)N)C(=O)N[C@H](C(=O)N[C@@H](CCCCN)C(=O)N[C@@H](CCCNC(=N)N)C(=O)N[C@@H](Cc1ccc(NC(=N)N)cc1)C(N)=O)C(C)C (Ac-LLLLRVKR[Phe(4-guanidino)]-NH2)
Homo sapiens
  Ratio Ki: 13
Furin
  Ki: 140 nM
[1]
  Ki: 11 nM
LNCaP [5]
  IC50: 92000 nM
DU-145 [2]
  IC50: 83000 nM

## Ac-LLLLRVKRI-NH2
LNCaP [7]
  Activity: <50%
Homo sapiens
  Ratio Ki: 5
Furin
  Ki: 290 nM
[1]
  Ki: 64 nM
DU-145 [2]
  IC50: 72000 nM

## CC(C)C[C@H](NC(=O)CCN)C(=O)N[C@@H](CC(C)C)C(=O)N[C@@H](CC(C)C)C(=O)N[C@@H](CC(C)C)C(=O)N[C@@H](CCCNC(=N)N)C(=O)N[C@H](C(=O)N[C@@H](CCCCN)C(=O)N[C@@H](CCCNC(=N)N)C(=O)N[C@@H](Cc1c[nH]c2ccccc12)C(N)=O)C(C)C (H-[βAla]LLLLRVKRW-NH2)
[4]
  fold change (FC): 2

## Ac-LLLLRVKRF-NH2
Homo sapiens
  Ratio Ki: 4
Furin
  Ki: 74 nM
[1]
  Ki: 20 nM
LNCaP [5]
  IC50: 170000 nM
DU-145 [2]
  IC50: 70000 nM

## Ac-LLLLRVKRA-NH2
Homo sapiens
  Ratio Ki: 6
Furin
  Ki: 210 nM
[1]
  Ki: 37 nM
DU-145 [2]
  IC50: 160000 nM

## Ac-LLLLRVKRS-NH2
Homo sapiens
  Ratio Ki: 5
Furin
  Ki: 330 nM
[1]
  Ki: 64 nM
DU-145 [2]
  IC50: 240000 nM
